High-throughput results (PubChem BioAssay)
CHRM1 agonist – human M1 muscarinic receptor agonists, primary screen, Fluo-8 calcium fluorescence, CHO-K1 cells, HTS. Muscarinic acetylcholine receptor M1 (Homo sapiens), P11229. CHO-K1 hM1, agonist mode; 0% DMSO, 100% acetylcholine EC100. activation, % at 3 µM. 0.33% of 360,000 active;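 active = activation above the run's mean compound activation plus 3 SD, cut at about 16% in these data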;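 note: peak over basal fluorescence ratio within a 140 s kinetic read after compound addition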
Target sequence (P11229 whole entry, looked up): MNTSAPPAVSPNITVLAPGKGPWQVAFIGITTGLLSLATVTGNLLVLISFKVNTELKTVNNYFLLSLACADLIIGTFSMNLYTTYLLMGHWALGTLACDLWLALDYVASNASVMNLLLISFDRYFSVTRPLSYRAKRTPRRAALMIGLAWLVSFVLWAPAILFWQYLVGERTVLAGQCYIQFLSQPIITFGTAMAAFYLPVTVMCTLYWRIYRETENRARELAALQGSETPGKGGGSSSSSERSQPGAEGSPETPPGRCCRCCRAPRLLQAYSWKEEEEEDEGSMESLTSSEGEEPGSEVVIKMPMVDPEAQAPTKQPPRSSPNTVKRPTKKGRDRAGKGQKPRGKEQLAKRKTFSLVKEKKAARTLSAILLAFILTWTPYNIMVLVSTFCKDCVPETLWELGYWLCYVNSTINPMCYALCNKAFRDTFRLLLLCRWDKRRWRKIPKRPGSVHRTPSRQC
CHRM5 PAM – human M5 muscarinic receptor positive allosteric modulators, primary screen, CHO-K1 cells, Fluo-8 calcium fluorescence; 0.3% of 360,000 active; Muscarinic acetylcholine receptor M5 (Homo sapiens), P08912; AID 624038, 2012; CHO-K1 hM5, ACh EC20 PAM; 0% = ACh EC20, 100% = ACh EC100; activation, % at 3 µM;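 active = activation above the run cutoff, the mean activation of all test compounds plus 3 SD, cut at about 18% in these data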
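Replicates: One well per compound, no replicates | System: Human M5 receptor in CHO-K1 cells | Benchmarks: Low control EC20 acetylcholine (0%), high control EC100 acetylcholine (100%) | Probe or stimulus: Acetylcholine, EC20 level | Times: Fluo-8 loading 80 min at 37 °C plus 30 min room temperature | Signal: Intracellular calcium via Fluo-8 fluorescence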
M1 PAM – human M1 muscarinic receptor positive allosteric modulators, primary screen, CHO-K1 cells, Fluo-8 calcium fluorescence, 1536-well. CHO-K1 hM1, ACh EC20; 0% = ACh EC20, 100% = maximal ACh. activation, % at 3 µM. 0.088% of 360,000 active. AID 588819, 2011; in the data active = activation above about 19%, passing the limit was not always enough
M1 antag – human M1 muscarinic receptor antagonists, primary screen, CHO-K1 cells, Fluo-8 calcium fluorescence, 1536-well. Muscarinic acetylcholine receptor M1 (Homo sapiens), P11229. CHO-K1 hM1, ACh EC80 antagonist. inhibition, % at 3 µM. 1.3% of 360,000 active. AID 588852, 2011;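 active = percent inhibition above its own plate's cutoff, namely the mean of that plate's compound wells plus 3 SD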;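 note: peak over basal fluorescence ratio during 140 s after agonist addition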
CHRM5 antagonist – human M5 muscarinic receptor antagonists, primary screen, CHO cells, Fluo-8 calcium fluorescence | AID 624040, 2012 | 0.59% of 360,000 active | Muscarinic acetylcholine receptor M5 (Homo sapiens), P08912 | CHO-hM5 cells, ACh EC80 | inhibition, % at 3 µM;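 active = inhibition above a per-plate cutoff, the mean of that plate's test compounds plus 3 SD, cut at about 27% in these data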
M5 ag – human M5 muscarinic receptor agonists, primary screen, CHO-K1 cells, Fluo-8 calcium fluorescence; CHO-K1 hM5 cells; 0% DMSO wells, 100% maximal acetylcholine response; 0.19% of 360,000 active; Muscarinic acetylcholine receptor M5 (Homo sapiens), P08912; activation, % at 3 µM;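 active = activation above the run's mean over test compounds plus 3 SD, cut at about 23% in these data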;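 note: signal is peak over basal fluorescence ratio across the kinetic read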
Numbers stand for hits; 0 = inactive. In the library only some 2.1% were active in any assay of this set; here they are far more common.

SMILES	CHRM1 agonist	CHRM5 PAM	M1 PAM	M1 antag	CHRM5 antagonist	M5 ag
O=C(N1CCCCC1)C12CC3CC(CC(C3)C1)C2	0	0	0	0	0	0
Cc1ccc(NC(=O)CSC2=C(C#N)C(c3ccco3)CC(=O)N2)cc1 (configuration not stated)	0	0	0	0	0	0
COCCN(Cc1ccccc1)C(=O)c1cc(-c2ccc(OC)c(OC)c2)nc2ccccc12	0	0	0	0	0	0
COc1cc(/C=C2\SC(=S)N(CCC(=O)Nc3ccccc3)C2=O)cc(OC)c1OC	0	0	0	0	0	0
CC1CCCCN1CC(=O)Nc1ccccc1Sc1ccccc1 (configuration not stated)	0	0	0	27	0	0
Cc1cc(SCC(=O)OCC(=O)NC(C)c2ccccc2)c(C)cc1Br (configuration not stated)	0	0	0	0	0	0
Cc1cc(C)cc(NC(=O)Nc2ccc3c(c2)N(C)C(=O)CS3)c1	0	0	0	44	0	0
CC(C)n1c(=O)[nH]c2ccccc21	0	0	0	0	0	0
Cn1c(=O)c(C#N)c(-c2ccc(F)cc2)c2cc(C(=O)c3cc(Cl)cc(Cl)c3O)cnc21	0	0	0	31	0	0
Cc1ccc(OCc2ccc(C(=O)NNC(=S)NCC3CCCO3)o2)c([N+](=O)[O-])c1 (configuration not stated)	0	18.5	0	0	0	0
CCC(O)(CCN1CCCCC1)c1ccccc1 (configuration not stated)	0	0	0	76.4	0	0
COc1ccccc1-c1nnc(NC(=O)Cc2ccccc2)o1	0	0	0	0	0	0
O=c1/c(=C/c2ccccc2)sc2nnc(-c3cccs3)n12	0	19	0	0	0	0
COc1ccc(-c2csc(NC(=O)c3ccccc3S(C)(=O)=O)n2)cc1	0	0	0	0	0	0
CCCCn1c(=O)[nH]c2nc3cc(NC(C)=O)ccc3nc2c1=O	0	0	0	0	0	0
Cc1cc(C)n(-c2nc3c(c(=O)[nH]c(=O)n3C)n2CC(O)COc2ccc(Cl)cc2Cl)n1 (configuration not stated)	0	21.5	0	0	0	0
O=C(C1CCN(c2nnc(-n3cccc3)s2)CC1)N1CCN(c2cccc(C(F)(F)F)c2)CC1	0	0	0	40.1	0	0
COc1cccc(N2CCN(c3ncnc4c3[nH]c3ccc(F)cc34)CC2C)c1 (configuration not stated)	0	0	0	83	77	0
Cc1c(C(=O)NCc2ccc(C(F)(F)F)cc2)sc(=O)n1Cc1cccc(F)c1	37	0	0	39	32	50
COc1ccccc1NS(=O)(=O)c1cc(NC(=O)CN2C(=O)NC3(CCCCC3)C2=O)ccc1C	0	0	0	0	0	0
Cc1ccc(S(=O)(=O)Nc2c(O)c3ccccc3oc2=O)cc1C	0	0	0	0	0	0
Cn1c(SCCN2CCCC2)nnc1C1CCN(S(=O)(=O)c2cccc(F)c2)CC1	0	0	0	63.1	0	0
COc1ccc(C[C@@H]2CN3C(=NC[C@@H]3C)N2C[C@H](C)NC(=O)CCC2CCCCC2)cc1	0	0	0	0	0	0
COc1ccc(C(=O)Nc2cc(-c3ccccc3)nn2-c2ccccc2F)cc1	0	25	0	0	0	0
COc1ccc(Nc2nc(N)nc(CN3CCC(Cc4ccccc4)CC3)n2)cc1	0	0	0	33	0	0
SMILES	CHRM1 agonist	CHRM5 PAM	M1 PAM	M1 antag	CHRM5 antagonist	M5 ag
Cc1ccc(S(=O)(=O)N(CC(=O)NCc2cccnc2)c2ccc(F)cc2)cc1	0	0	0	0	0	0
CCN=C(Nc1ccc2c(c1)OCO2)SC1CC(=O)N(c2ccc(OC)cc2)C1=O (configuration not stated)	0	0	0	27	0	0
O=C(CN1CCS(=O)(=O)CC1)NNC(=O)C1CCCCC1	0	0	0	0	0	0
Cc1cc(OCC(=O)NCCc2ccc(Cl)cc2)c2c(C)cc(=O)oc2c1	0	19	0	0	0	0
Cc1ccc(Cl)cc1N1CCN(C(=O)CCS(=O)(=O)c2ccc3c(c2)NC(=O)CO3)CC1	0	0	0	37	0	0
O=C(/C=C/c1cccc(Cl)c1)NCc1ccccc1	0	0	0	41.2	0	0
CCOc1ccc(-c2nonc2NC(=O)c2ccco2)cc1	0	0	0	0	0	0
CCc1nc2ccc(C(=O)NCCCn3ccnc3)cn2c1N(C)CCCc1ccccc1	0	0	0	43.6	0	0
COC(=O)Cc1ccc(OC2(C)CCN(Cc3ccccc3OC(F)F)C2)cc1 (configuration not stated)	0	0	0	55	0	0
CCCCNC(=O)C1CCN(Cc2ccc(OCc3ccccc3)c(OC)c2)CC1	0	0	0	0	0	0
CN(C)c1ccc(CN2CCCCCC2)cc1	0	0	0	45	0	0
Cc1ccc(CNC(=O)Cn2ccc3cc(S(=O)(=O)N4CCCC4)ccc32)o1	0	0	0	0	0	0
CC(C)N1CCN(C(=O)c2ccc(NC(=O)c3ccc(Br)o3)cc2)CC1	0	20	0	0	0	0
CC(C)(C)c1ccc(C(=O)NCC2CCCN2S(=O)(=O)c2ccccc2)cc1 (configuration not stated)	0	0	0	0	0	0
Nc1nonc1-n1nnc(C(=O)N/N=C\c2cccc(Cl)c2)c1CN1CCOCC1	0	0	0	0	0	0
Cc1ccc(Cc2nnc(SCC(=O)Nc3c(C)cccc3C)[nH]c2=O)cc1	0	0	0	0	0	0
CN1CCN(NC(=O)Nc2cccc(F)c2)CC1	0	0	0	31	0	0
CCOC(=O)CSc1nc2sc3c(c2c(=O)n1-c1ccc(OCC)cc1)CCN(C)C3	0	0	0	0	0	0
O=C(O)CCCC(=O)Nc1ccn(-c2ccccc2)n1	0	0	0	0	0	0
COc1cccc(NC(=O)c2oc3ccccc3c2NC(=O)C(C)(C)C)c1	0	0	0	0	0	0
